The values below come from ChEMBL document CHEMBL1250542, “Synthesis and biological evaluation of a series of aromatic bisphosphonates” (Bioorg Med Chem, 2010).

SMILES strings stand for the structures. The source made the active and inactive calls. The calls are words filed in the database; no cut-off is given here.

The target of assay [1] is T1, Geranylgeranyl pyrophosphate synthase (Homo sapiens) (UniProt O95749).
T1 sequence (whole entry): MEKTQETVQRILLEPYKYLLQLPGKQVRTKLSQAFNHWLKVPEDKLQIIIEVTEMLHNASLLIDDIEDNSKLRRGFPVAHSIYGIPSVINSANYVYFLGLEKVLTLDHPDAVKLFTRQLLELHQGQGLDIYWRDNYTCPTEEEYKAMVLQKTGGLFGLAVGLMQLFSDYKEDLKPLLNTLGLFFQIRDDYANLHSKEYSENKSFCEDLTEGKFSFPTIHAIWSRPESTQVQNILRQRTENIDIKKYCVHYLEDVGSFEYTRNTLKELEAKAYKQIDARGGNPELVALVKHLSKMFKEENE
Nature of the assay: Inhibition of GST-tagged human recombinant GGDPS expressed in BL21 gold bacteria at 10 uM by liquid scintillation counting. Summed up:
(§1)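 Purified recombinant human GGDPS in buffer containing 0.5 mM MgCl₂ and 0.5 mM ZnCl₂ was preincubated with compounds for 10 min. Reactions were started with ¹⁴C-IPP plus FPP and run for 1 h at 37 °C. Products were extracted into water-saturated butanol, washed twice with saturated water, and counted by liquid scintillation. Data are from a single-concentration screen and concentration–response curves with IC₅₀ extrapolated, mean SD, n = 2.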

The subject of assay [2] is K562. The experiment in a line: Inhibition of GGTase1 in human K562 cells assessed as reduction of Rap1a protein geranylgeranylation at 50 uM after 48 hrs by Western blotting. The class given is cell-based. In outline:
(§2)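 Prenylation in intact cells: K562 cells at 5 × 10⁵ cells/mL were incubated with compounds or lovastatin for 48 h, as a single-concentration screen or a concentration series. Lysates were made in 2% SDS/66 mM Tris and protein was measured by BCA. Samples were resolved on 12% and 15% gels, transferred to PVDF, and probed for pan-Ras, Rap1a or Rab6, with α-tubulin as reference. Detection was by ECL.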

Assay [3] has as its target T2, Farnesyl pyrophosphate synthase (Homo sapiens) (UniProt P14324).
T2 sequence (whole entry): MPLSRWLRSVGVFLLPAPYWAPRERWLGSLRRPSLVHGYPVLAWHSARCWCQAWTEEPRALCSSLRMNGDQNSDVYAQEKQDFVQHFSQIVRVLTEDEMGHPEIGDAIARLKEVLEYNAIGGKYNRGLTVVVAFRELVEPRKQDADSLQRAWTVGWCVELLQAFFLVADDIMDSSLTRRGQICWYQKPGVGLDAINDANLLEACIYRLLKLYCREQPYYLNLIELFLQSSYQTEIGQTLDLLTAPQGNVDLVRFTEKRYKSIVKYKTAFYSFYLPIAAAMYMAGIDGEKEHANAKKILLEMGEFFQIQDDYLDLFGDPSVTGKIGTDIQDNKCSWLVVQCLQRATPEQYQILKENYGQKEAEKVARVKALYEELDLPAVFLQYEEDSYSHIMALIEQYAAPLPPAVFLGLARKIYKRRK
The experiment in a line: Inhibition of FDPS in human K562 cells assessed as reduction Ras protein farnesylation after 48 hrs by Western blotting in presence of mevalonate and FPP. The class given is cell-based. Summed up: (§3)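 Add-back assay: K562 cells at 5 × 10⁵ cells/mL were exposed for 48 h to compounds, or to lovastatin, with or without exogenous mevalonate, FPP or GGPP. Lysates were made in 2% SDS/66 mM Tris and protein was measured by BCA. Samples were run on 12% and 15% SDS gels, transferred to PVDF, and immunoblotted for pan-Ras, Rap1a or Rab6, with α-tubulin as reference. Detection was by ECL.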
Background: Immunoblotting shows a protein as a band on a membrane.

The target of assay [4] is T1, Geranylgeranyl pyrophosphate synthase (Homo sapiens). Nature of the assay: Inhibition of GGDPS in human K562 cells assessed as reduction Rab6 protein geranylgeranylation after 48 hrs by Western blotting in presence GGPP. The class given is cell-based. In outline: as §3
The subject of assay [5] is K562. Nature of the assay: Inhibition in human K562 cells assessed as reduction of RAB6 protein geranylgeranylation after 48 hrs by Western blotting.
Assay [6] addresses T1, Geranylgeranyl pyrophosphate synthase (Homo sapiens). Nature of the assay: Inhibition of GGDPS in human K562 cells assessed as reduction Rap1a protein geranylgeranylation after 48 hrs by Western blotting in presence GGPP. The class given is cell-based. Summed up:
as §3

Assay [7] deals with T3, Geranylgeranyl pyrophosphate synthase (Homo sapiens, UniProt O95749).
T3 sequence (O95749 whole entry): T1 sequence (whole entry)
The experiment in a line: Inhibition of GST-tagged human recombinant GGDPS expressed in BL21 gold bacteria by liquid scintillation counting. Summed up:
as §1

The test system of assay [8] is K562. Nature of the assay: Anticancer activity against human K562 cells assessed as inhibition of DNA synthesis by [3H]thymidine incorporation assay. The class given is functional, cell-based. In outline: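 [³H]thymidine (3.75 Ci/mmol in media) was added at 44 or 68 h. At 48 or 72 h, cells were harvested onto glass microfiber paper and incorporated label was scintillation counted. Proliferation is expressed as % of untreated cells, mean S.E., n = 4.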

The target of assay [9] is T2, Farnesyl pyrophosphate synthase (Homo sapiens). The experiment in a line: Inhibition of FDPS in human K562 cells assessed as reduction of Ras protein farnesylation after 48 hrs by Western blotting. The class given is cell-based. In outline:
as §2

For assay [10], the system named is K562. The experiment in a line: Inhibition of GGTase1 in human K562 cells assessed as reduction of Rap1a protein geranylgeranylation at 12.5 uM after 48 hrs by Western blotting. The class given is cell-based. Summed up:
as §2

Assay [11] deals with K562. Nature of the assay: Inhibition of GGTase1 in human K562 cells assessed as reduction of Rap1a protein geranylgeranylation after 48 hrs by Western blotting. In kind it is cell-based. In outline:
as §2

`O=P(O)(O)C(Cc1ccccc1)P(=O)(O)O`: the “inhibition activity call (active/not active)” value in assay [1] was “inactive”.

As to `CC(C)=CCc1ccc(CC(P(=O)(O)O)P(=O)(O)O)cc1`, in [1], the “inhibition activity call (active/not active)” value was “inactive”.

Turning to `CC(C)=CCC/C(C)=C/CC(Cc1ccc(CC=C(C)C)cc1)(P(=O)(O)O)P(=O)(O)O`, the inhibition entry (in the assay on K562 [2]; in assay [3]; in the assay with K562 [5]; in the assay with K562 [8]) was “Active” each time. For the same compound, the “inhibition activity call (active/not active)” value in assay [1] was “Active”. The inhibition result in assay [4], in assay [6] and in assay [9] was “inactive” throughout. The IC50 in assay [7] came out at 800 nM.

`CC(C)=CCC/C(C)=C/CC(Cc1cccnc1)(P(=O)(O)O)P(=O)(O)O`: the “inhibition activity call (active/not active)” value in assay [1] is “Active”.

In the case of `CC(C)=CCc1cccc(CC(P(=O)(O)O)P(=O)(O)O)c1`, the “inhibition activity call (active/not active)” value in assay [1] is “inactive”.

`CC(C)=CCC/C(C)=C/CC(Cc1cccc(CC=C(C)C)c1)(P(=O)(O)O)P(=O)(O)O`: the inhibition result (in the assay on K562 [2]; in assay [3]; in the assay with K562 [5]; in the assay with K562 [8]) was “Active” in each case. In addition, the “inhibition activity call (active/not active)” value in [1] is “Active”. Further, in the assay on K562 [10], the outcome was Active. Moreover, the inhibition result in assay [4], in [6] and in assay [9] was “inactive” in each case. Moreover, in assay [7], the IC50 turned out to be 250 nM.

Take `CC[C@H](C)C(=O)O[C@H]1C[C@@H](C)C=C2C=C[C@H](C)[C@H](CC[C@@H]3C[C@@H](O)CC(=O)O3)[C@H]21`: the inhibition result in [3] is “inactive”. Moreover, the inhibition result in the assay with K562 [11] was “Active”.

Turning to `CC(C)=CCC/C(C)=C/CC(Cc1ccccc1)(P(=O)(O)O)P(=O)(O)O`, in assay [1], the “inhibition activity call (active/not active)” value is “Active”.

As usually defined, the IC50 is the concentration that gives 50% inhibition.
